CCR6 antag: CCR6 receptor antagonists, primary screen, cell-based, CHO-K1, luminescence, beta-arrestin, uHTS; C-C chemokine receptor type 6 (Homo sapiens), P51684; CHO-K1 CCR6 PathHunter beta-arrestin, CCL20-stimulated; inhibition, % at 20 µM; 0.49% of 340,000 active; AID 493098, 2011;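 active means compounds whose inhibition of the agonist-driven luminescence signal at 20 µM reaches about 50%, limit read from the data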;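 further: cells stimulated with CCL20 at 14 nM final; plate controls were DMSO with CCL20 for no effect and DMSO without agonist for full effect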
APJ antag: antagonists of human apelin receptor APJ, primary screen, CHO-K1 cells, beta-arrestin complementation, luminescence; P35414; inhibition, % at 20 µM; 0.32% of 330,000 active;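 active means inhibition above about 40% at 20 µM, limit read from the data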;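 further: cells challenged with 10 nM apelin-13 agonist together with compound; plate controls were apelin-13 plus DMSO wells for no effect and DMSO wells lacking apelin-13 for full effect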
PKA-R1A act: activators of PKA-R1A holoenzyme, primary screen, biochemical, fluorescence polarization, Cy5-IP20, bovine R1A, mouse PKAc | 0.083% of 340,000 active | cAMP-dependent protein kinase type I-alpha regulatory subunit (Bos taurus) + … | PKA-R1A dissociation; scaled: DMSO 0%, 113 µM cGMP 100% | activation, % at 11.4 µM;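 active means percent activation above the mean of all tested compounds plus 3 SD, cut at about 19% in these data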;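 further: higher means more PKAc released from R1A so a rise in polarization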
APJ ag: agonists of human apelin receptor APJ, primary screen, CHO-K1 cells, PathHunter beta-arrestin, luminescence | P35414 | activation, % at 20 µM | 0.11% of 330,000 active | 0% DMSO wells, 100% apelin;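 active means activation more than six SD over the plate average, tested at 20 µM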;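 further: 0% = DMSO alone and 100% = apelin-13 at 10 nM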
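Incubation: overnight seeding, 90 min compound at 25 °C, 1 h detection; test system: PathHunter CHO-K1 APJ (AGTRL-1) beta-arrestin reporter cells; amount: 1000 cells/well; doses: one dose, 20 µM compound, 1% DMSO; measured by: beta-gal luminescence; measure: agonist-driven arrestin binding to APJ; benchmarks: negative DMSO alone, positive Apelin-13 at 10 nM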
CXCR6 block: CXCR6 receptor inhibitors, primary screen, cell-based, beta-arrestin, luminescence, CHO-K1 PathHunter, 1536-well; inhibition, % at 20 µM; 0.36% of 360,000 active; in the data active means inhibition above about 34%, passing the limit was not always enough;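 further: antagonist mode with CXCL16 agonist at 10 nM final; 0% = 10 nM CXCL16 with DMSO and 100% = unstimulated wells without agonist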
Target sequence (O00574 whole entry, looked up): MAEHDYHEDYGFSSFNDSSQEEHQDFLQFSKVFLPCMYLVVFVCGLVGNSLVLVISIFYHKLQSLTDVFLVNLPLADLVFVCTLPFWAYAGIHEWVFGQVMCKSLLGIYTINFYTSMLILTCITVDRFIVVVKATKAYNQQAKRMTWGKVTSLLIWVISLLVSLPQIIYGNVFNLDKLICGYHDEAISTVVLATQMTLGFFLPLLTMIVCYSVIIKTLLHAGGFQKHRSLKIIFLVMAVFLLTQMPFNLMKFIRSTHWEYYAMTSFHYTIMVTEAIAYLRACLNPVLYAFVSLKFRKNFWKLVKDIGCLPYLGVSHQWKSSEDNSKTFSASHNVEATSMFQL
PKA-R2B act: activators of PKA-R2B holoenzyme, primary screen, biochemical, fluorescence polarization, Cy5-IP20, human; cAMP-dependent protein kinase catalytic subunit beta (Homo sapiens) + cAMP-dependent …; PKA-R2B holoenzyme dissociation; R2B truncated from residue 108, S112A mutant; 0% DMSO only, 100% 113 µM cGMP; activation, % at 11.4 µM; 0.079% of 340,000 active; AID 504700, 2011;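 active means activation above a cutoff set at the mean over all compounds plus 3 SD, cut at about 18% in these data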;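 further: higher means more holoenzyme dissociation and a rise in polarization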
APJ antag confirm: APJ antagonists blocking beta-arrestin recruitment, confirmation, cell-based, luminescence, single concentration, uHTS hits; shares compounds with APJ antag; antagonist mode; inhibition, % at 20 µM; 66% of 950 active; AID 2766, 2010; in the data active means inhibition above about 50%
Active calls of the source: *; . = no result given. Rows were chosen to be rich in hits. Some 0.88% of all compounds tested hit in one or more screens of this group.

SMILES | CCR6 antag | APJ antag | PKA-R1A act | APJ ag | CXCR6 block | PKA-R2B act | APJ antag confirm
CC(=O)Nc1ccc(Nc2ncnc3ccccc23)cc1 | . | 43* | . | -2 | . | . | 9
COc1cc(O)c2c(c1)COC2=O | -15 | 44* | -13 | 2 | 6 | 4 | 25
O=C(CCC(=O)OCC(=O)c1cccc([N+](=O)[O-])c1)Nc1cccc(Cl)c1Cl | 62* | 41* | -6 | -14 | 26 | 4 | 81*
O=C(COC(=O)c1ccco1)c1ccc(S(=O)(=O)N2CCCCC2)cc1 | 48 | 57* | -9 | -28 | 30 | -5 | 65*
O=C(Cc1coc(-c2ccc(F)cc2)n1)N1CCOCC1 | -30 | 5 | 5 | -3 | -10 | -5 | .
COc1cc(SC)ccc1C(=O)OCC(=O)NCC(C)C | 2 | 41* | -9 | -2 | 3 | 3 | -3
Cc1ccc(C2(c3ccccc3)NC(=O)N(CC(=O)NC3(C#N)CCCC3)C2=O)cc1C (stereo not given) | 14 | 7 | -9 | -4 | 3 | -1 | .
O=C(Cc1coc(-c2ccc(F)cc2)n1)NC1CCCCC1 | 5 | 60* | -2 | -3 | 1 | 5 | 20
CSc1nc2ccsc2c(=O)n1-c1ccccn1 | 5 | 0 | -2 | -3 | -1 | 0 | .
O=C(Nc1c(C(=O)N2CCCCC2)cnn1-c1ccccc1)c1ccccc1F | -5 | 62* | -9 | 1 | 6 | 6 | -17
Cc1ccccc1N1CC(=O)N(c2ccccc2C)CC1=O | 1 | -4 | -6 | -1 | 7 | 3 | .
Cc1ccccc1NC(=O)CCC(=O)OCC(=O)c1cccc([N+](=O)[O-])c1 | 54* | 56* | -3 | -9 | 33 | 8 | 98*
CCOC(=O)C1C(C)N=C2SCC(=O)N2C1c1cccc(Br)c1 (stereo not given) | 23 | 41* | -3 | -6 | -2 | -2 | 33
Cc1ccc(NC(=S)NCC2CCCO2)cc1C (stereo not given) | -2 | 3 | -4 | -4 | -2 | -1 | .
COc1ccc(CC(=O)Oc2cc(C)[nH]c(=O)c2[N+](=O)[O-])cc1 | -12 | . | -11 | . | 2 | -1 | .
O=C(c1ccc(Cl)cc1)C1C2C(=O)N(c3ccccc3)C(=O)C2C2CCCN21 (stereo not given) | 1 | . | 4 | . | -8 | -4 | .
Clc1ccccc1Sc1ccc(-c2ccccn2)s1 | 11 | -3 | . | 2 | -6 | . | .
O=C(NN1C(=O)/C(=C/c2ccc(O)c([N+](=O)[O-])c2)SC1=S)c1ccccc1Cl | 54* | 47* | 1 | -10 | 39* | 1 | 69*
CCCCCC(=O)N1C[C@H](n2cc(-c3ccc(F)cc3)nn2)[C@@H](O)C[C@@H]1c1ccc(Cl)cc1 | . | . | -8 | . | -5 | -3 | .
CC1(C)C(c2ccccc2)=NC(c2ccccc2)N1O (stereo not given) | 40 | 8 | -6 | -3 | 14 | -1 | .
CC(C)NC(=O)c1ccc(COc2cc(Cl)ccc2Cl)o1 | 12 | 4 | 4 | 0 | -1 | 5 | .
COc1cc(C(=O)NC(=S)Nc2ccc([N+](=O)[O-])cc2C)cc(OC)c1OC | 44 | 43* | -2 | -5 | 20 | -13 | 65*
CC1(O)CC(c2ccc(Cl)cc2)=NN1C(=O)c1ccc([N+](=O)[O-])cc1 (stereo not given) | 68* | 41* | -9 | -8 | 17 | -15 | 70*
O=C1C2C3CCCC3=C3CCCC3C2C(=O)N1c1cccc(Cl)c1 (stereo not given) | -7 | 44* | -2 | 0 | -5 | -12 | 22
CC(C)CN(CCNC(=O)CN1C(=O)COc2ccc(S(=O)(=O)N3CCC(C)CC3)cc21)CC(C)C | 30 | 11 | 2 | -3 | 24 | -4 | .
CCN(CC(=O)Nc1cc(Cl)ccc1C)C(=O)CSCc1c(C)noc1C | -1 | 6 | 3 | -2 | -8 | 4 | .
